As a reminder, the MIC is the least concentration at which growth counts as inhibited.

This is an account of results in ChEMBL document CHEMBL4680121, “Development of (4-methoxyphenyl)-1H-tetrazol-5-amine regioisomers as a new class of selective antitubercular agents” (Eur J Med Chem, 2020).

The subject of one series is Escherichia coli. As to the kind of experiment: Antibacterial activity against Escherichia coli ATCC 25922 assessed as bacterial growth inhibition measured after 18 hrs by two-fold serial microdilution method. It counts as functional. The gist of the method:
(§1)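 Two-fold serial broth microdilution in MH II medium following modified CLSI procedures. Compounds were dissolved in DMSO and diluted in medium to at most 1% solvent, tested from 0.03125 to 512 μg/ml. Final inoculum 10^6 CFU/ml. MIC was taken as the lowest concentration with no visible growth after 18 h at 35 °C.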

For the next series, the system named is Mycobacterium avium. As to the kind of experiment: Antimycobacterial activity against Mycobacterium avium assessed as inhibition of microbial growth incubated for 1 week by MABA method. As to conditions: 168 h, time 1 weeks. It counts as functional. The gist of the method:
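Microplate Alamar Blue assay in Middlebrook 7H9 broth with 10% OADC. Inoculum from fresh LJ culture was adjusted to McFarland 1 and diluted 1:20. DMSO stocks were two-fold serially diluted to final 0.125–512 µg/ml, with growth and sterile controls. Plates ran 1 week at 37 °C, then Alamar blue was added for 24 h. MIC is the lowest concentration preventing the blue-to-pink change.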

Another series relates to Mycobacterium kansasii. Nature of the series: Antibacterial activity against Mycobacterium kansasii assessed as inhibition of microbial growth incubated for 1 week by MABA method. It counts as functional. As to conditions: 168 h, time 1 weeks. In outline:
(§2)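 Microplate Alamar Blue assay using two-fold serial microdilution in Middlebrook 7H9 broth with 10% OADC, compounds 0.125–512 µg/ml from DMSO stocks. Inoculum came from fresh LJ culture, was adjusted to McFarland 1 and diluted 1:20. Plates were incubated 1 week at 37 °C, Alamar blue was added and plates were re-incubated 24 h. MIC was the lowest concentration preventing the blue-to-pink change. Each plate carried growth and sterile controls.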

Series [1] has as its system Mycobacterium scrofulaceum. Nature of the series: Antibacterial activity against Mycobacterium scrofulaceum assessed as inhibition of microbial growth incubated for 1 week by MABA method. It counts as functional. Conditions: 168 h, time 1 weeks. The gist of the method:
as §2
For orientation: The colour change of resazurin is a common sign of viable cells or microbes.

A further series has as its system Mycobacterium xenopi. As to the kind of experiment: Antibacterial activity against Mycobacterium xenopi assessed as inhibition of microbial growth incubated for 1 week by MABA method. It counts as functional. Conditions: 168 h, time 1 weeks. In outline:
as §2

The test system of series [2] is Mycobacterium tuberculosis. Nature of the series: Antitubercular activity against Mycobacterium tuberculosis H37Rv ATCC 25618 assessed as fractional inhibitory concentration index incubated for 14 days in presence of 1/2 x MIC rifampicin by MABA method. It counts as functional. Conditions: time 14 day. In outline:
(§3)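 Interaction analysis in Middlebrook 7H9 with 10% OADC. Combination MICs came from mixing the derivative (1 to 1/32 MIC) with the reference drug at 1/2 MIC, and the reverse, after 14 days at 37 °C with McFarland 1 inoculum. FICI was calculated from the combination MIC values and the MICs alone.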

Series [3] has as its system Mycobacterium tuberculosis. Nature of the series: Antitubercular activity against Mycobacterium tuberculosis H37Rv ATCC 25618 assessed as fractional inhibitory concentration index incubated for 14 days in presence of 1/2 x MIC isoniazid by MABA method. As to conditions: time 14 day. It counts as functional. In outline: as §3
Series [4] deals with Mycobacterium tuberculosis. Nature of the series: Antitubercular activity against Mycobacterium tuberculosis Spec.192 assessed as fractional inhibitory concentration index in presence of 1/2 x MIC ethambutol incubated for 14 days by MABA method. It counts as functional. Conditions: time 14 day. The gist of the method: as §3
The subject of series [5] is Staphylococcus epidermidis. Nature of the series: Antibacterial activity against Staphylococcus epidermidis ATCC 1457 assessed as bacterial growth inhibition measured after 18 hrs by two-fold serial microdilution method. It counts as functional. The gist of the method: as §1
A general note: Dilution methods test growth across graded concentrations, often in twofold steps.

In series [6] the test system is Pseudomonas aeruginosa. Nature of the series: Antibacterial activity against Pseudomonas aeruginosa NCTC 6749 assessed as bacterial growth inhibition measured after 18 hrs by two-fold serial microdilution method. It counts as functional. The gist of the method: as §1
The subject of series [7] is Pseudomonas aeruginosa. As to the kind of experiment: Antibacterial activity against Pseudomonas aeruginosa PAO1 assessed as bacterial growth inhibition measured after 18 hrs by two-fold serial microdilution method. It counts as functional. The gist of the method:
as §1

For the next series, the system named is Proteus vulgaris. As to the kind of experiment: Antibacterial activity against Proteus vulgaris NCTC 4635 assessed as bacterial growth inhibition measured after 18 hrs by two-fold serial microdilution method. It counts as functional. In outline:
as §1

Series [8] is described as follows: Cytotoxicity against human HTB-140 cells assessed as LDH release at 100 uM incubated for 72 hrs by LDH assay. It counts as cell-based. Conditions: htb-140, 72 h. The gist of the method: (§4)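 LDH release measured with a kit after 72 h exposure to 100 μM compound. Cells were seeded at 1×10^4 per well in DMEM or EMEM with 2% FBS. Absorbance was read at 490 nm. Release (%) = (A sample − A low control)/(A high control − A low control) × 100, with the Triton X-100 (1%) control taken as 100% release. Values are mean ± SD of three independent experiments run in triplicate.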
(In general: LDH in the medium is a marker of cell lysis.)

In a further series the test system is A549. As to the kind of experiment: Cytotoxicity against human A549 cells assessed as LDH release at 100 uM incubated for 72 hrs by LDH assay. It counts as cell-based. As to conditions: a549, 72 h. In outline: as §4
For another series, the system named is HaCaT. Nature of the series: Cytotoxicity against human HaCaT cells assessed as LDH release at 100 uM incubated for 72 hrs by LDH assay. It counts as cell-based. The gist of the method:
as §4

The test system of series [9] is Mycobacterium tuberculosis. Nature of the series: Antitubercular activity against Mycobacterium tuberculosis H37Rv ATCC 25618 assessed as rifampicin MIC incubated for 14 days in presence of rifampicin by MABA method. It counts as functional. Conditions: H37Rv ATCC 25618, 336 h, time 14 day. In outline:
(§5)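 In Middlebrook 7H9 with 10% OADC, the reference drug (INH, RMP, SM or EMB) at 1 to 1/32 of its MIC alone was mixed with the test derivative fixed at 1/2 its MIC. 4 ml samples were inoculated with McFarland 1 suspension and incubated 14 days at 37 °C. MIC is the lowest drug concentration in combination that inhibited growth.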

For series [10], the system named is Mycobacterium tuberculosis. As to the kind of experiment: Antitubercular activity against Mycobacterium tuberculosis H37Rv ATCC 25618 assessed as streptomycin MIC incubated for 14 days in presence of streptomycin by MABA method. It counts as functional. As to conditions: H37Rv ATCC 25618, 336 h, time 14 day. In outline: as §5
The subject of series [11] is Mycobacterium tuberculosis. As to the kind of experiment: Antitubercular activity against Mycobacterium tuberculosis Spec.192 assessed as reduction in bacterial growth incubated for 14 days in presence of 1/2 x MIC isoniazid by MABA method. As to conditions: Mycobacterium tuberculosis, 192, 336 h; time 14 day. It counts as functional. In outline:
(§6)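 Checkerboard-type combination in Middlebrook 7H9 with 10% OADC. The test derivative at 1 to 1/32 of its MIC alone was mixed with the reference drug fixed at 1/2 its MIC. 4 ml samples were inoculated with McFarland 1 suspension and incubated 14 days at 37 °C. MIC is the lowest derivative concentration in combination that inhibited growth in liquid medium.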

Series [12] relates to Mycobacterium tuberculosis. As to the kind of experiment: Antitubercular activity against Mycobacterium tuberculosis Spec.192 assessed as reduction in bacterial growth incubated for 14 days in presence of 1/2 x MIC streptomycin by MABA method. It counts as functional. As to conditions: Mycobacterium tuberculosis, 192, 336 h; time 14 day. In outline:
as §6

Series [13] deals with Mycobacterium tuberculosis. Nature of the series: Antitubercular activity against Mycobacterium tuberculosis Spec.192 assessed as reduction in bacterial growth incubated for 14 days in presence of 1/2 x MIC ethambutol by MABA method. It counts as functional. Conditions: Mycobacterium tuberculosis, 192, 336 h; time 14 day. The gist of the method: as §6
Series [14] relates to Mycobacterium tuberculosis. As to the kind of experiment: Antitubercular activity against Mycobacterium tuberculosis Spec.192 assessed as rifampicin MIC incubated for 14 days in presence of rifampicin by MABA method. As to conditions: Mycobacterium tuberculosis, 192, 336 h; time 14 day. It counts as functional. In outline:
as §5

For series [15], the system named is Mycobacterium tuberculosis. Nature of the series: Antitubercular activity against Mycobacterium tuberculosis Spec.192 assessed as isoniazid MIC incubated for 14 days in presence of isoniazid by MABA method. Conditions: Mycobacterium tuberculosis, 192, 336 h; time 14 day. It counts as functional. In outline: as §5
Another series relates to V79. Nature of the series: Cytotoxicity against Chinese Hamster V79 cells assessed as reduction in cell viability at 100 uM measured after 72 hrs by MTT assay. It counts as cell-based, Cricetulus griseus. Conditions: v79, 72 h. The gist of the method: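 MTT viability assay on cells grown in DMEM with 10% heat-inactivated FBS, penicillin/streptomycin and 20 mM HEPES at 37 °C/5% CO2. Cells were seeded at 1×10^4 per well and allowed to adhere for 24 h, then the medium was refreshed. Compounds were added at 20–140 μM for 72 h at 37 °C, followed by MTT (0.5 mg/mL in serum-free medium) for 4 h. Untreated cells served as control. IC50 is the concentration giving 50% growth inhibition versus control.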

In the case of `COc1ccc(-n2nnnc2Nc2cccc(Br)c2)cc1`, the MIC in the series on Escherichia coli is > 256 µg/mL; with Mycobacterium avium, 256 µg/mL; with Mycobacterium kansasii it was 512 µg/mL; in series [1], 512 µg/mL; in the series on Mycobacterium xenopi it was > 512 µg/mL; in series [5] it was > 256 µg/mL. Moreover, the minimal inhibitory concentration (MIC) in the series with Pseudomonas aeruginosa [6] was > 256 µg/mL; in the series on Pseudomonas aeruginosa [7], > 256 µg/mL; with Proteus vulgaris it was > 256 µg/mL; in series [9] it was 0.25 µg/mL; in series [10] it was 0.25 µg/mL; in [11], 0.25 µg/mL. Moreover, the MIC in series [12] was determined as 0.5 µg/mL; in series [13], 0.5 µg/mL; in series [14], 0.25 µg/mL; in series [15] it was 0.5 µg/mL. Also, the entries for the “fractional inhibitory concentration index (FICI)” value in series [2], in series [3] and in series [4] were 0.5, 4.125 and 0.75, respectively. Besides, the Activity in series [8] is on record as < 17%; in the series with A549, “Non-Toxic”; with HaCaT it was 4.88%; in the series with V79, “Non-Toxic”.

Turning to `COc1ccc(-n2nnnc2Nc2ccc(Br)cc2)cc1`, the minimum inhibitory concentration (MIC) with Escherichia coli was > 256 µg/mL; with Mycobacterium avium it was 512 µg/mL; in the series with Mycobacterium kansasii, 512 µg/mL; in series [1], 512 µg/mL; in the series on Mycobacterium xenopi, 256 µg/mL; in [5], > 256 µg/mL. The MIC with Pseudomonas aeruginosa [6] is > 256 µg/mL; with Pseudomonas aeruginosa [7], > 256 µg/mL; in the series on Proteus vulgaris, > 256 µg/mL; in series [9], 0.25 µg/mL; in series [10], 0.25 µg/mL; in series [11] it was 0.25 µg/mL. The MIC in [12] was 0.25 µg/mL; in series [13], 0.25 µg/mL; in series [14], 0.25 µg/mL; in series [15], 0.5 µg/mL. Moreover, the “fractional inhibitory concentration index (FICI)” value is listed as 0.5 in [2], 4.125 in series [3] and 0.625 in series [4]. Further, the Activity entry in [8] was “Non-Toxic”; with A549 it was “Non-Toxic”; with HaCaT it was 7.25%; in the series with V79, “Non-Toxic”.
